Test results as given in ChEMBL document CHEMBL1123479, “Substituted 1,3,4-thiadiazoles with anticonvulsant activity. 2. Aminoalkyl derivatives” (J Med Chem, 1986).

Tests used:
Mus musculus [1] = species: Mus musculus; assay: Compound was evaluated for anticonvulsant activity in mice against electroshock seizures; assay type: functional
Outline: (§1)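 Mouse screen with oral dosing; the ED50 is given in mg/kg, po. Signs of sedation, ataxia, loss of righting reflex and death were noted after oral dosing before anticonvulsant testing.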

Mus musculus [2] = species: Mus musculus; assay: Compound was evaluated for anticonvulsant activity in mice against metrazole seizures; assay type: functional; outline: as §1
Mus musculus [3] = assay: Compound was evaluated for inhibition of hind limb tonus (anticonvulsant activity) in mouse maximal metrazole seizures (MMS) after peroral administration; assay type: functional; details: Hindlimb, po
Mus musculus [4] = species: Mus musculus; assay: Compound was evaluated for inhibition of hind limb tonus (anticonvulsant activity) in mouse; assay type: functional, Hindlimb
Outline: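 Maximal electroshock in mice, ip dosing. The ED50 (mg/kg) is for blocking hind limb tonic extension at each compound's time of peak effect, which was determined in min. 95% confidence limits are reported.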

Mus musculus [5] = species: Mus musculus; assay: Compound was evaluated for inhibition of hind limb tonus (anticonvulsant activity ) in mouse; assay type: functional, Hindlimb
Outline: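 Maximal electroshock in mice, scoring abolition of hind-limb tonic extension. Compound given ip and tested at its time of peak effect. ED50 in mg/kg reported with 95% confidence limits.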

[6] = Compound was tested for rotarod test in mice and TD50 value at which 50% of trained animals fall off rotarod was reported; assay type: organism-based; details: mouse, in vivo
Outline: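 Mice trained on the rotorod, then dosed po (tested at 1 h) or ip (tested at time of peak anticonvulsant effect). Neurotoxicity scored as falling off the rod.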

| Structure (SMILES) | ED50 (Mus musculus [1]) [mg/kg] | ED50 (Mus musculus [2]) [mg/kg] | also measured |
| --- | --- | --- | --- |
| NCCc1nnc(-c2ccccc2-c2ccccc2)s1 | 50 | 68 |  |
| CC(C)NCc1nnc(-c2ccccc2-c2ccccc2)s1 | 23 | 35 |  |
| CNCc1nnc(-c2ccccc2)s1 | > 200 | > 200 |  |
| NCCCc1nnc(-c2ccccc2-c2ccccc2)s1 | > 200 | > 200 |  |
| CC(N)c1nnc(-c2ccccc2-c2ccccc2)s1 (centres undefined) | 21 | 32 |  |
| NCc1nnc(-c2ccccc2-c2ccccc2)s1 |  |  | ED50 (Mus musculus [3]): 20 mg/kg; Peak effect time (Mus musculus [4]): 10 min |
| CCCCCCOc1ccccc1-c1nnc(CNC)s1 | 44 |  |  |
| Cc1ccccc1NCc1nnc(-c2ccccc2-c2ccccc2)s1 | > 200 | > 200 |  |
| NCc1nnc(Cc2ccccc2)s1 | 110 | 200 |  |
| CN(C)Cc1nnc(-c2ccccc2-c2ccccc2)s1 | 32 | 35 |  |
| c1ccc(CNCc2nnc(-c3ccccc3-c3ccccc3)s2)cc1 | 37 | 29 |  |
| CNCc1nnc(-c2ccccc2-c2ccccc2)s1 | 25 | 20 |  |
| NCc1nnc(Cc2ccccc2-c2ccccc2)s1 | 30 |  |  |
| CCCCCCOc1ccccc1-c1nnc(CN)s1 | 34 |  |  |
| NC(=O)N1c2ccccc2C=Cc2ccccc21 [CARBAMAZEPINE] |  |  | Peak effect time (Mus musculus [4]): 20 min |
| CCC1(c2ccccc2)C(=O)NC(=O)NC1=O [PHENOBARBITAL] |  |  | Peak effect time (Mus musculus [5]): 30 min; TD50 [6]: 86 mg/kg |
| O=C1NC(=O)C(c2ccccc2)(c2ccccc2)N1 [PHENYTOIN] |  |  | Peak effect time (Mus musculus [5]): 60 min |
